Active and inactive are the calls of the source. The rule behind the calls is not given here.
How the values were obtained:
[1] = tested on: Chikungunya virus; assay: Antiviral activity against Chikungunya virus LR2006_OPY1 infected in african green monkey Vero cells assessed as reduction in virus-induced cytopathogenicity at 100 ug/mL after 3 days by cell titer-blue fluorescent assay; format: functional, cell-based
[2] = Cytotoxicity against african green monkey Vero cells assessed as reduction in cell viability after 72 hrs by cell titer-blue fluorescent assay; format: cell-based; settings: chlorocebus sabaeus
Summary of the method: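 Uninfected Vero (CCL-81) cells were seeded at 1 × 10^5 cells/mL, grown for 24 h at 37°C with 5% CO2, then exposed to compound at 4 to 4000 µg/mL for 72 h. CellTiter-Blue was added for 2 h in the dark, and fluorescence was read at 560/590 nm. Viability is given as % of control, from at least three repeats.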

[3] = tested on: Chikungunya virus; assay: Antiviral activity against Chikungunya virus LR2006_OPY1 infected in african green monkey Vero cells assessed as reduction in virus-induced cytopathogenicity after 3 days by cell titer-blue fluorescent assay; format: functional, cell-based; settings: 72 h

Q: With CN(C)c1ccc(/C=C2\SC(=S)NC2=O)cc1 as the compound, how does the inhibition [1] read?
A: inactive

Q: And the CC50 at 72 h [2]?
A: > 100 µM

Q: Which inhibition [1] does the source give for COc1ccc(/C=C2\SC(=S)NC2=O)cc1 here?
A: inactive

Q: What about the CC50 at 72 h [2] of the same compound?
A: > 100 µM

Q: With O=C1NC(=S)S/C1=C\c1ccc(O)cc1 as the compound, how does the inhibition [1] read?
A: inactive

Q: What about the CC50 at 72 h [2] of the same compound?
A: > 100 µM

Q: Which IC50 [3] does the source give for NC1=NC(=O)/C(=C/c2ccccc2[N+](=O)[O-])S1 here?
A: 40.1 µM

Q: And the CC50 at 72 h [2]?
A: > 100 µM

Q: Which inhibition [1] does the source give for N=C1NC(=O)/C(=C/c2ccc(O)cc2)S1 [MIRIN] here?
A: inactive

Q: What about the CC50 at 72 h [2] of the same compound?
A: > 100 µM

Q: For O=C1NC(=S)S/C1=C\c1cccs1, which inhibition [1] is on record?
A: inactive

Q: And the CC50 at 72 h [2]?
A: > 100 µM

Q: Which results are given for O=C1NC(=S)S/C1=C\c1ccc(Cl)cc1?
A: inhibition [1]: inactive; CC50 at 72 h [2]: > 100 µM

Q: For O=C1NC(=S)S/C1=C\c1ccccc1[N+](=O)[O-], which inhibition [1] is on record?
A: inactive

Q: What about the CC50 at 72 h [2] of the same compound?
A: > 100 µM

Q: What does the source list for O=C1NC(=S)S/C1=C\c1ccc2ccccc2c1?
A: IC50 [3]: 3.6 µM; CC50 at 72 h [2]: > 100 µM

— ChEMBL document CHEMBL3352512, “Thiazolidone derivatives as inhibitors of chikungunya virus” (Eur J Med Chem, 2015)
